Assay outcomes (PubChem)
Compounds with a hit are over-represented: about 2.3% of the library has one in this group of screens.
OXTR potentiate = potentiators of human oxytocin receptor; activation, % at 3 µM; 320,000 compounds, 0.061% hits; CHO-OTR cells, Fluo-8 calcium fluorescence, potentiator mode; 0% = oxytocin EC15, 100% = EC100; P30559;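 active means activation above that plate's cutoff, the mean activation of tested compounds plus 3 SD, cut at about 6.6% in these data, passing the limit was not always enough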
Target sequence (P30559 whole entry, looked up): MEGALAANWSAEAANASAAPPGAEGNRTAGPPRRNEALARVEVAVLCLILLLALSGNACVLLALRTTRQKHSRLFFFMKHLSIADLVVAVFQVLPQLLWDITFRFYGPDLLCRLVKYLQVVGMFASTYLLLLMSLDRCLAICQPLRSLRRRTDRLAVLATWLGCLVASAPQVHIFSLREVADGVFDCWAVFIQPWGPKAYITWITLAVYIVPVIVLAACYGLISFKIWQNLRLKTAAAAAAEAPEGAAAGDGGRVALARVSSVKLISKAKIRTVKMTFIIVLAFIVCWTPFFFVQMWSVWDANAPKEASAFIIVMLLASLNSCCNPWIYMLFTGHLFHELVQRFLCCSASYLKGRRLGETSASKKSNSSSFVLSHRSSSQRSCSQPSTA
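Assay system: CHO-OTR cells, human receptor / Also added: oxytocin at about EC15, sub-maximal agonist stimulus / Dosing: single dose, 3.0 µM nominal final compound concentration / Incubation: 6 min pre-incubation, 100 s read / Technique: Fluo-8 calcium dye fluorescence / Read-out: % activation vs EC15 and EC100 oxytocin / Benchmarks: EC15 oxytocin low, 75 nM oxytocin high / Replicates: singlicate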
TAAR1 antagonist = antagonists of human TAAR1 | Q96RJ0 | CHO RD-HGA16 TAAR1, Fluo-8 calcium fluorescence, antagonist | inhibition, % at 3 µM | 360,000 compounds, 1.5% hits | AID 624466;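 active means inhibition above a per-plate cutoff, the mean inhibition of test compounds on that plate plus 3 SD, cut at about 49% in these data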
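Material: RD-HGA16 CHO cells with stable hTAAR1 and Gα16; Dosing: single nominal final test compound concentration of 3 µM; Schedule: seeding 17-24 h prior, 75-min 37 °C, 30-min RT dye loading; Detection: kinetic Fluo-8 calcium fluorescence measurement; Measure: % inhibition from peak post-agonist over basal fluorescence ratio; Benchmarks: vehicle and agonist controls.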
TAAR1 ag = human TAAR1 agonism; Q96RJ0; CHO RD-HGA16 TAAR1, Fluo-8 calcium fluorescence; vehicle wells 0%, saturating PEA agonist 100%; activation, % at 3 µM; 360,000 compounds, 0.99% hits; AID 624467;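 active means activation above the mean activation of all test compounds in the run plus 3 SD, cut at about 38% in these data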
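Assay system: CHO-derived RD-HGA16 cells with stable Gα16 and human TAAR1; timing: 17-24 h seeding, 75 min 37 °C dye, 30 min RT; read-out: % activation from peak over basal fluorescence ratio, DMSO-to-PEA scaled; measured by: kinetic Fluo-8 calcium fluorescence; benchmarks: low control DMSO, high control PEA (EC100); doses: 3 µM single concentration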
OXTR agonist = activates the human oxytocin receptor; CHO-OTR cells, Fluo-8 calcium fluorescence; normalized: DMSO 0%, oxytocin 100%; activation, % at 3 µM; 320,000 compounds, 0.32% hits;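 active means activation above the mean of all tested compounds plus 3 SD, cutoff set per screening run, cut at about 20% in these data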;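 further: peak over basal fluorescence ratio from a 100 s FLIPR kinetic read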
V1aR counter = V1a receptor agonism, counter-screen for OXTR agonists; activation, % at 3 µM; CHO-V1R cells, Fluo-8 calcium fluorescence, agonist mode; 0% DMSO, 100% 3 nM vasopressin; 320,000 compounds, 0.25% hits;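 active means activation above the mean activation of all tested compounds plus 3 SD, per screening run, cut at about 20% in these data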;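 further: signal is peak over basal fluorescence ratio across a 100 second FLIPR read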
Target sequence (P37288 whole entry, looked up): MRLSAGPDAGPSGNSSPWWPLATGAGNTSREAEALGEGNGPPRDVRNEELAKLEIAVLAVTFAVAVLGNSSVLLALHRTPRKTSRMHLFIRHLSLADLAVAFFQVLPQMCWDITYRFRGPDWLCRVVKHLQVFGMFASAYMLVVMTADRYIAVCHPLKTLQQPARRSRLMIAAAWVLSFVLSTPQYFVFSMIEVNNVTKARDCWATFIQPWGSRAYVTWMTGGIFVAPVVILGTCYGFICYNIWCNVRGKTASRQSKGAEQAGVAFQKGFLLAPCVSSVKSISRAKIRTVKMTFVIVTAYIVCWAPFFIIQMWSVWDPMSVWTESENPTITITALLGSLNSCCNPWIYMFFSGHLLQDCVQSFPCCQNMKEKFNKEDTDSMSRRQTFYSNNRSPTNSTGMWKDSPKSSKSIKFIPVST
TAAR1 ag conf = confirmation of human TAAR1 agonists. shares compounds with TAAR1 ag. CHO RD-HGA16 TAAR1, Fluo-8 calcium fluorescence; scaled: DMSO 0%, maximal phenethylamine 100%. activation, % at 3 µM. 2,400 compounds, 82% hits. AID 651783;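 active means activation above a cutoff set at the run's mean compound activation plus 3 SD, cut at about 39% in these data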
Ga16 ag counter = nonselective agonist in parental cells, TAAR1 agonist counter-screen | shares compounds with TAAR1 ag | CHO-Ga16 parental, Fluo-8 calcium fluorescence; normalized to maximal ATP response, DMSO zero | activation, % at 3 µM | 2,400 compounds, 50% hits;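 active means activation above the run cutoff, the mean activation over all tested wells plus 3 SD, cut at about 12% in these data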
TAAR1 desens = TAAR1 response desensitization, agonist counter-screen | shares compounds with TAAR1 ag | CHO RD-HGA16 hTAAR1, Fluo-8 calcium, beta-PEA response inhibition | 2,400 compounds, 46% hits | AID 651951 | inhibition, % at 3 µM;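 active means inhibition above the run cutoff, the mean inhibition of all test compounds plus 3 SD, cut at about 49% in these data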;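 further: beta-PEA stimulus applied at its EC80; loss of beta-PEA calcium signal after compound pretreatment read as receptor desensitization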
Ga16 nonsel ant = counter-screen for TAAR1 agonists: nonselective Ga16 antagonists | shares compounds with TAAR1 ag | AID 651952 | inhibition, % at 3 µM | 2,400 compounds, 39% hits | CHO-Ga16 ATP-induced calcium, Fluo-8 fluorescence;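 active means inhibition above the plate's mean compound inhibition plus 3 SD, computed per plate, cut at about 22% in these data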
Large screens that a line does not name were inactive (follow-up assays come after a bar, where shown).

CC(C)(C)c1ccc(C(=O)NC(=S)NNC(=O)COc2ccccc2)cc1	TAAR1 antagonist 67, TAAR1 ag 124 | TAAR1 ag conf 124 | Ga16 ag counter 101 | TAAR1 desens 100 | Ga16 nonsel ant 81
Cc1cccc(CC(C)NC(=O)c2cc(COc3ccc(F)cc3F)on2)n1 (stereo not given)	TAAR1 antagonist 99, TAAR1 ag 88 | TAAR1 ag conf inactive | Ga16 ag counter inactive | TAAR1 desens inactive | Ga16 nonsel ant inactive
S=C1NCN(CCc2ccccc2)CN1	TAAR1 ag 87 | TAAR1 ag conf 101 | Ga16 ag counter 22 | TAAR1 desens inactive | Ga16 nonsel ant inactive
O=S1(=O)CCOC[C@H](CC2CCCCC2)N1Cc1cccc(C(F)(F)F)c1	none
Cc1oc(-c2ccc(Cl)cc2)nc1CS(=O)CC(=O)NCCN1CCCCCC1 (stereo not given)	none
CC(C)(C)OC(=O)CNC(=O)c1nc[nH]c1C(=O)NCc1ccccc1	none
Cc1cc(N(CCO)CCO)nc(-n2nc(C)cc2C)n1	none
O=C(Cc1ccccc1)NNc1c2ccccc2nc2ccccc12	none
C=CCn1cnc2c(c1=O)c1nc3ccccc3nc1n2/N=C/c1cc(OC)c(OC)c(OC)c1	none
Cc1ccccc1Nc1nnc(SCc2cc([N+](=O)[O-])cc3c2OCOC3)s1	none (no result: TAAR1 antagonist, TAAR1 ag)
Cc1cc(C)cc(NC(=S)N(Cc2cccc(Br)c2)CC2CCC(C(=O)O)CC2)c1 (stereo not given)	none
Cc1cc(C)n(C(CC(=O)N2CCc3ccccc3C2)C(=O)O)n1 (stereo not given)	TAAR1 antagonist 90, TAAR1 ag 102 | TAAR1 ag conf 107 | Ga16 ag counter inactive | TAAR1 desens 94 | Ga16 nonsel ant inactive
Brc1ccc(CSc2ccc3nnc(-c4ccccn4)n3n2)cc1	none
C=CCc1c(C)[nH]c(=O)[nH]c1=O	TAAR1 ag 72 | TAAR1 ag conf inactive | Ga16 ag counter inactive | TAAR1 desens inactive | Ga16 nonsel ant inactive
CCCCCNC(=O)C1CC=CCC1C(=O)O (stereo not given)	TAAR1 ag 49 | TAAR1 ag conf inactive | Ga16 ag counter inactive | TAAR1 desens inactive | Ga16 nonsel ant inactive
CCOC(=O)C(C(=O)Nc1nc2ccccc2s1)C1CCCCC1 (stereo not given)	none
COc1cccc(C2/C(=C(\O)c3ccc4c(c3)OCCO4)C(=O)C(=O)N2CCCn2ccnc2)c1 (stereo not given)	none
O=C(NCCc1ccccc1)c1cc(-c2ccco2)on1	TAAR1 ag 47 | TAAR1 ag conf 44 | Ga16 ag counter inactive | TAAR1 desens inactive | Ga16 nonsel ant inactive
CC(C)[C@H](NC(=O)N1CCn2c1nc1ccccc12)C(=O)N[C@@H](C(=O)O)c1ccccc1	none
Cn1c(NCCc2ccccc2)cc(=O)n(C)c1=O	none (no result: TAAR1 antagonist, TAAR1 ag) | Ga16 ag counter inactive | Ga16 nonsel ant inactive
Cc1ccc(OCC(=O)n2nc(C)cc2C)c(C)c1	none
C[C@H]1[C@H](c2ccccc2)Oc2cccc(NCCc3ccccc3)c2S(=O)(=O)N1Cc1cccc(F)c1	TAAR1 ag 60.7 (no result: OXTR potentiate, OXTR agonist, V1aR counter) | TAAR1 ag conf 41.0 | Ga16 ag counter inactive | TAAR1 desens inactive | Ga16 nonsel ant inactive
Cc1cc(NS(=O)(=O)c2ccc(NC(=S)NC(=O)c3ccc(C(C)(C)C)cc3)cc2)no1	TAAR1 ag 45 | TAAR1 ag conf inactive | Ga16 ag counter inactive | TAAR1 desens inactive | Ga16 nonsel ant inactive
O=[N+]([O-])c1cc(Cl)c2cccnc2c1O	TAAR1 ag 44.0 | TAAR1 ag conf inactive | Ga16 ag counter inactive | TAAR1 desens inactive | Ga16 nonsel ant inactive
CC(C)=C1C2CCC1C(C(=O)NCCc1ccccc1)C2C(=O)O (stereo not given)	TAAR1 antagonist 88, TAAR1 ag 62 | TAAR1 ag conf 80 | Ga16 ag counter inactive | TAAR1 desens 90 | Ga16 nonsel ant inactive
Cc1nc2ccccc2nc1Nc1cccc(Cl)c1	none
COc1ccc(-c2nnc(SCC(=O)N3CCc4ccccc4C3)o2)cc1	none
CCOc1ccc(-c2c(C(=O)N/N=C/c3ccccc3)nnn2-c2nonc2N)cc1	TAAR1 ag 51 | TAAR1 ag conf 43 | Ga16 ag counter 30 | TAAR1 desens inactive | Ga16 nonsel ant inactive
O=C(Nc1ccccc1NC(=O)c1ccco1)c1ccccc1	none
CCN(CC(=O)NCc1cccs1)C(=O)c1cc(Br)ccc1O	none
COc1ccc(C(CCNC(C)c2ccccc2)c2ccc(F)cc2)cc1 (stereo not given)	TAAR1 ag 51 | TAAR1 ag conf 66 | Ga16 ag counter 35 | TAAR1 desens inactive | Ga16 nonsel ant 34
COc1ccccc1S(=O)(=O)Cc1ccc(C(=O)N2CCN(c3ccccc3)CC2)o1	none
CC1=C(C)CC(C(=O)NCCc2ccc(F)cc2)C(C(=O)O)C1 (stereo not given)	TAAR1 ag 73 | TAAR1 ag conf 75 | Ga16 ag counter inactive | TAAR1 desens inactive | Ga16 nonsel ant inactive
O=S(=O)(c1cccc(-c2nnco2)c1)N1CCCC1	none
Cc1cccc(C(=O)NC(=S)N2CCc3ccccc3C2)c1	TAAR1 ag 62 | TAAR1 ag conf 65 | Ga16 ag counter inactive | TAAR1 desens inactive | Ga16 nonsel ant inactive
Fc1ccccc1N1CCN(C(c2cccs2)c2nnnn2CCc2ccccc2)CC1 (stereo not given)	TAAR1 ag 77 | TAAR1 ag conf 83 | Ga16 ag counter inactive | TAAR1 desens 56 | Ga16 nonsel ant inactive
N#Cc1cc(C(=O)c2ccccc2O)cn(-c2nccs2)c1=O	TAAR1 antagonist 71, TAAR1 ag 126, OXTR agonist 90, V1aR counter 55 | TAAR1 ag conf 90 | Ga16 ag counter 84 | TAAR1 desens 65 | Ga16 nonsel ant 59
